Screening data (PubChem BioAssay)
Most compounds without a hit are left out; they make up all but 3.4% or so of the library.
TAAR1 antag: antagonists of human TAAR1; Q96RJ0; CHO RD-HGA16 TAAR1, Fluo-8 calcium fluorescence, antagonist; inhibition, % at 3 µM; actives 1.5% (n = 360,000);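 active = inhibition above a per-plate cutoff, the mean inhibition of test compounds on that plate plus 3 SD, cut at about 49% in these data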
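Assay system: CHO-derived RD-HGA16 cells stably expressing human TAAR1 plus Gα16. Timing: 140 s kinetic read after compound, 140 s after agonist. Technique: kinetic Fluo-8 calcium fluorescence measurement. Measure: % inhibition of agonist calcium response.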
CHRM1 PAM: human CHRM1 positive allosteric modulation. AID 588819. activation, % at 3 µM. CHO-K1 hM1, Fluo-8 calcium fluorescence, ACh EC20; 0% = ACh EC20, 100% = maximal ACh. P11229. actives 0.088% (n = 360,000); in the data active = activation above about 19%, passing the limit was not always enough
Target sequence (P11229 whole entry, looked up): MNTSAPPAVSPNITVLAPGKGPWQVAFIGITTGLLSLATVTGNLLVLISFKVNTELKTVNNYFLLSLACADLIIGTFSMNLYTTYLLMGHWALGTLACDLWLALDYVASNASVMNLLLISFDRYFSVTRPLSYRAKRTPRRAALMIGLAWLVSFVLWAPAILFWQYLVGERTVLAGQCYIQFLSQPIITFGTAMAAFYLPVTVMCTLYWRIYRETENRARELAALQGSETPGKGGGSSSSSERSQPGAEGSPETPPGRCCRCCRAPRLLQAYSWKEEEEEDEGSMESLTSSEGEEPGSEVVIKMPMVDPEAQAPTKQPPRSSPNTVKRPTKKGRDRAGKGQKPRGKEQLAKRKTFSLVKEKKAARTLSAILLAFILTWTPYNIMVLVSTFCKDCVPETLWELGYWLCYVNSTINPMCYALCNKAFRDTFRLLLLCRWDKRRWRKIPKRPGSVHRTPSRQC
TAAR1 agonist: agonists of human TAAR1. Q96RJ0. CHO RD-HGA16 TAAR1, Fluo-8 calcium fluorescence; vehicle wells 0%, saturating PEA agonist 100%. activation, % at 3 µM. actives 0.99% (n = 360,000);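 active = activation above the mean activation of all test compounds in the run plus 3 SD, cut at about 38% in these data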
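Test system: RD-HGA16 (CHO) cells co-expressing Gα16 and hTAAR1 / Benchmarks: DMSO vehicle as 0%, PEA at EC100 as 100% / Repeats: no replicates (n 1) / Measure: % activation from peak over basal fluorescence ratio, DMSO-to-PEA scaled / Timing: 17-24 h plating, Fluo-8 75 min 37 °C, 30 min RT / Technique: kinetic Fluo-8 calcium fluorescence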
M1 antag: antagonists of human M1 muscarinic receptor; inhibition, % at 3 µM; actives 1.3% (n = 360,000); CHO-K1 hM1, Fluo-8 calcium fluorescence, ACh EC80 antagonist; P11229;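 active = percent inhibition above its own plate's cutoff, namely the mean of that plate's compound wells plus 3 SD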;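 note: peak over basal fluorescence ratio during 140 s after agonist addition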
CHRM1 agonist: agonists of human M1 muscarinic receptor. P11229. CHO-K1 hM1, Fluo-8 calcium fluorescence, agonist mode; 0% DMSO, 100% acetylcholine EC100. activation, % at 3 µM. actives 0.33% (n = 360,000). AID 588814;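 active = activation above the run's mean compound activation plus 3 SD, cut at about 16% in these data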;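 note: peak over basal fluorescence ratio within a 140 s kinetic read after compound addition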
Numbers stand for hits; 0 = inactive; - = no result shown.

SMILES	TAAR1 antag	CHRM1 PAM	TAAR1 agonist	M1 antag	CHRM1 agonist
CC(=O)Nc1cc(-c2cccc(C(=O)N(C)C)c2)cn2c(-c3ccccc3)cnc12	0	0	0	0	0
COc1ccc(C(=O)Nc2cccc(-c3csc(C)n3)c2)cc1S(=O)(=O)N1CCCC1	52	0	0	36	0
CCOC(=O)C1(CCCc2ccccc2)CCN(Cc2nccn2CC)CC1	0	0	0	48.4	0
CCCCCCCCN1C(=O)[C@@H](CC(=O)N2CCSCC2)C[C@@]2(C(=O)OC)C1=C[C@H](C1CCCC1)O[C@@H]2C	0	-	0	-	-
COc1ccc(NC(=O)CC2C(=O)N(C)C(=S)N2Cc2ccco2)cc1 (stereo unspecified)	0	0	0	0	0
CCOC(=O)c1ccc(N2Cc3ccccc3C2=N)cc1	0	0	0	69.6	0
O=C(OCCCOC(=O)c1cc[n+]([O-])cc1)c1cc[n+]([O-])cc1	0	25.9	0	0	0
CCc1cc2c(N3CCN(c4ccccc4)CC3)ncnc2s1	66	0	0	0	0
CC(C)(C)c1ccc(C(=O)NNC(=O)CCc2ccccc2)cc1	0	0	0	0	0
COc1cc(N2CCC(O)CC2)ccc1Nc1cc(Nc2ccccc2S(=O)(=O)C(C)C)c2cc[nH]c2n1	0	-	0	-	-
CC(C)(C)c1ccc(OCC(=O)NNC(=O)CCc2ccccc2)cc1	0	0	0	0	0
COc1ccc(N(C(=O)Cn2nnc(-c3ccc(F)cc3)n2)C(C)C(=O)NC2CCCC2)cc1OC (stereo unspecified)	0	0	0	0	0
CCN1CCN(c2ncc(C(=O)N3CCN(c4ccccc4OC)CC3)c3ccccc23)CC1	0	0	0	21	0
O=[N+]([O-])c1ccc(C(=S)N2CCC(Cc3ccccc3)CC2)cc1	53	0	0	0	0
CC1(Cc2ccc(C(F)(F)F)nc2)C(=O)Nc2cc(-c3ccccc3Cl)ccc21 (stereo unspecified)	0	0	0	0	0
COC1OC(COCc2ccccc2)C2OC(C)(C)OC2C1O (stereo unspecified)	0	-	0	-	-
Cc1ccc(NC(=S)Nc2ccc(OC(F)F)c(Cl)c2)cc1F	0	0	0	24	0
Nc1nc(Cl)cc(N2CCC(c3cc(-c4ccc(Cl)cc4)n[nH]3)CC2)n1	0	0	0	38	0
NC(=O)c1c(-c2ccc(Cl)cc2Cl)csc1NC(=O)Cc1ccccc1	0	0	0	44.3	0
COc1ccc(CCC(=O)OCC(=O)c2c(N)n(CC(C)C)c(=O)n(C)c2=O)cc1	0	0	0	32	0
CC(=O)Oc1cc2c(cc1Cl)C1(CC(c3ccccc3Cl)O2)CC(C)(C)NC(=S)N1 (stereo unspecified)	0	0	0	47	0
COCCN(C(=S)Nc1cc(C)cc(C)c1)C(C)c1ccco1 (stereo unspecified)	0	26	0	0	0
CCOC(=O)NCc1ccc(CNC(=O)OCC)cc1	0	0	0	0	0
CC1CCCN(c2ccc(C(=O)OCC(=O)N3c4ccccc4Sc4ccccc43)cc2[N+](=O)[O-])C1 (stereo unspecified)	0	0	0	35	0
CCOc1cccc2sc(N(CCCN(C)C)C(=O)c3ccc(S(=O)(=O)N(C)Cc4ccccc4)cc3)nc12	54	0	0	0	0
SMILES	TAAR1 antag	CHRM1 PAM	TAAR1 agonist	M1 antag	CHRM1 agonist
O=C(C(=O)N1CCN(C(=O)C2CCCC2)CC1)c1cccc(C(F)(F)F)c1	0	-	0	-	-
COC(=O)c1ccc(NC(=O)Nc2ccc(F)c(Cl)c2)cc1	0	0	0	32	0
Cc1nn(CC(=O)NCCN2CCCCCC2)c(=O)c2nn(-c3ccccc3)c(C)c12	0	0	0	0	0
COc1ccccc1OCC(O)Cn1c(=N)n(CCN2CCCCC2)c2ccccc21 (stereo unspecified)	0	0	0	19	0
CC(C)(C)CN1CCNC(=O)C1CC(=O)NCCc1ccccc1C(F)(F)F (stereo unspecified)	0	0	0	0	0
CCCCNC(=O)N1CCc2[nH]c3ccccc3c2C1	0	0	0	0	19.5
CCCN(Cc1ccc(N(C)C)cc1)CC1CC1	0	0	0	0	0
COc1cc(OC)c(OC)cc1/C=C1\CC(C)C/C(=C\c2cc(OC)c(OC)cc2OC)C1=O (stereo unspecified)	51	0	0	0	0
Fc1ccc2[nH]c3c(N4CCN(c5ccccc5)CC4)ncnc3c2c1	57	0	0	54	0
O=C(Nc1cccc(S(=O)(=O)N2CCCC2)c1)c1cccc(S(=O)(=O)N2CCOCC2)c1	0	0	0	29	0
Cc1noc(C)c1S(=O)(=O)N1CCCc2nc(-c3ccc(Br)cc3)ccc21	0	-	0	-	-
Cc1ccn(CCC(=O)N2CCCC(N3CCN(c4ccccc4C)CC3)C2)n1 (stereo unspecified)	0	0	0	0	49
CCOC(=O)c1oc2cc(O)ccc2c(=O)c1-c1ccccc1OC	0	0	0	0	0
CCN=C1SC(CC(=O)Nc2ccc3c(c2)OCO3)C(=O)N1CC (stereo unspecified)	59	0	0	28	0
Cn1c(SCC(=O)N2c3ccccc3Sc3ccccc32)nc2ccccc21	0	0	0	0	0
COc1ccc(C(C)(O)c2nc(-c3ccccc3C)cs2)cc1 (stereo unspecified)	0	0	0	0	0
Cc1ncc(C(O)c2ccc(N(C)C)cc2)n1Cc1ccccc1 (stereo unspecified)	0	0	0	0	0
COc1ccc(CCNC2=CC(=O)CCC2)cc1OC	-	0	-	0	0
CCOC(=O)C1CCN(c2ccccc2CN2CCN(c3ccccc3OCC)CC2)CC1	-	0	-	47.5	0
CCCNC(=O)c1nnsc1S(=O)(=O)c1ccc(Cl)cc1	0	0	0	96	0
C[C@H](NC(=O)[C@@H]1CCCN1C(=O)[C@@H]1CCCN1)c1ccccc1	0	-	0	-	-
CCCCOCCCNc1ncnc2c1[nH]c1ccccc12	0	0	0	35.3	0
CN(C)CCN(C(=O)c1ccc(S(=O)(=O)N2CCCC2)cc1)c1nc2ccc(Br)cc2s1	0	0	0	0	0
Cc1noc(C)c1S(=O)(=O)N(C)C[C@@H]1OCc2cn(nn2)CCCC(=O)N([C@H](C)CO)C[C@H]1C	0	-	0	-	-
NS(=O)(=O)c1ccc(CCNC(=O)C2CCCN(S(=O)(=O)c3cccnc3)C2)cc1 (stereo unspecified)	0	0	0	0	0
O=C(CCl)NN=C(c1ccccc1)c1ccccc1	0	0	0	0	0
COc1cc(F)ccc1-c1csc(C(O)c2ccccc2)n1 (stereo unspecified)	0	0	0	0	0
CC(=O)C1=C(C)N(Cc2ccc(Br)cc2)C(=S)NC1c1cccc(Br)c1 (stereo unspecified)	0	-	0	-	-
